Apaf-1 act: activators of human Apaf-1 apoptosome, primary screen, biochemical, DEVD-Rh110 fluorescence, uHTS. activity change, negative = activation, % at 20 µM. hit rate 0.31% among 330,000. Apoptotic protease-activating factor 1 (Homo sapiens), O14727. Apaf-1 apoptosome caspase-3 activation; hits give low values. AID 489031, 2010;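 active = activity change at or below -40% at 20 µM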
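Material: reconstituted apoptosome of Apaf-1, cytochrome c, caspase-9, procaspase-3; times: 30 min preincubation, 50 min reaction, room temperature; measured by: fluorescence, 540 nm emission, 480 nm excitation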
Rh110 act interf: Rh110 fluorescence interference by putative Apaf-1 activators, confirmation, artefact control for Apaf-1 activator project, biochemical, 20 µM; shares compounds with Apaf-1 act; quenched caspase reaction, Ex480/Em540; fluorescence interference (activity change), % at 20 µM, hits read low; 980 tested, under 10 active; AID 504616, 2011;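 active = mean activity change at or below -40% when tested at 20 µM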
Apaf-1 act conf: Apaf-1 activators, single-dose retest, confirmation, biochemical, fluorescence, DEVD-Rh110, 20 µM | shares compounds with Apaf-1 act | reconstituted apoptosome caspase-3 activity; hits give low values | activity change, negative = activation, % at 20 µM | hit rate 5% among 980;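 active = mean activity change at or below -40%, meaning activation of 40% or more, at 20 µM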
Active calls of the source: *; . = no result shown. Only a sample is shown.

SMILES | Apaf-1 act | Rh110 act interf | Apaf-1 act conf
CN(CC(=O)Nc1ccccc1N1CCOCC1)CC(=O)Nc1ccc(F)c(F)c1F | -72* | 8 | 12
CC1=NN(c2ccccc2)C(=O)C1 | 41 | . | .
COc1ccc2c(c1)c(/C=N/Nc1nc3ccccc3[nH]1)c(C)n2C | 43 | . | .
CC1(C(=O)NCc2ccccn2)C=CCN1C(=O)c1ccccc1 (centres undefined) | -273* | 6 | -4
CC(=O)c1cc(C#N)c(Oc2cccc(C(F)(F)F)c2)nc1C | -151* | 9 | 3
Cc1ccc(CNC(=O)CN(C)S(=O)(=O)c2cnc[nH]2)cc1 | -237* | 1 | 10
Cc1cccc(OCc2nc3ccccc3c(=O)n2N)c1 | -92* | -1 | 5
CCC[C@@H](CN1CCC[C@H]1CN1C(N)=NC[C@@H]1Cc1ccccc1)N1C[C@@H](Cc2ccccc2)N(CCc2ccc(Cl)c(Cl)c2)C1=N | 78 | . | .
CCC(C)(C)c1ccc(OCCCC[n+]2cccc(C)c2C)c(C(C)(C)CC)c1 | 69 | . | .
CCO/C=C1/C(=O)N(Cc2ccccc2)C(=O)c2ccccc21 | 62 | . | .
CC1=NN(c2ccccc2)C(=O)/C1=C/c1cccc(C)c1 | 96 | . | .
Oc1ccc(N=Cc2ccc(O)c(O)c2)cc1 | 75 | . | .
COc1ccc(/C=N/NC(=O)c2cc(=O)[nH]c3ccccc23)cc1OC | -544* | -15 | 7
O=C(Nc1ccc(N2CCCC2)cc1)C(Cl)c1ccccc1 (centres undefined) | 65 | . | .
O=C1C(C2=C(O)c3ccccc3C2=O)=Nc2ccccc21 | 66 | . | .
COc1ccc(C2=NCN(c3ccc(C)cc3)C(=S)N2)cc1 | -555* | 9 | 17
CC(=O)[C@@H]1[C@@H]2C(=O)N(Cc3ccccc3)C(=O)[C@@H]2C2c3ccccc3C=CN21 (some centres undefined) | 67 | . | .
Clc1ccc2nsnc2c1NC1=NCCN1 | -7 | . | .
Cc1ccc(NC2=C/C(=N\S(=O)(=O)c3cccs3)c3ccccc3C2=O)c(C)c1 | 95 | . | .
COc1ccccc1-c1c(C#N)c(N)nc2c1CCc1ccccc1-2 | 96 | . | .
C/C(=N\NC(=O)c1ccccc1)c1ccc(NC(=O)c2cccs2)cc1 | -143* | -3 | 10
CCC(CO)Oc1cc(NCc2ccncc2)c2ncn(C(C)C)c2c1 (centres undefined) | 41 | . | .
Cn1c(Cc2ccccc2)n[nH]c1=S | 42 | . | .
CCOC(=O)N1CCN(C(=O)c2cccc(S(=O)(=O)Nc3ccc(OC)cc3)c2)CC1 | 51 | . | .
Cc1cc(N)c2cc(NC(=O)/C=C/c3ccccc3Cl)ccc2n1 | 64 | . | .
SMILES | Apaf-1 act | Rh110 act interf | Apaf-1 act conf
CC[C@@H](C)[C@@H]1CN([C@@H](CN2CCC[C@H]2CN2C(N)=NC[C@H]2CC(C)C)C(C)C)C(=N)N1CCc1ccc(Cl)c(Cl)c1 | 63 | . | .
CCn1c2ccccc2c2cc(NC(C)=O)ccc21 | -226* | -1 | -1
COc1ccc(C(CNC(=O)c2cccc(NS(=O)(=O)c3ccc(Br)cc3)c2)N(C)C)cc1 (centres undefined) | -143* | 7 | 11
COc1cc2sc3cc(NCC[C@@H]4CCCN4C)ccc3c(=O)c2cc1OC | 55 | . | .
c1cc(SC2CCCCC2)cc(-c2nc3cnccn3c2NC2CCCCC2)c1 | 41 | . | .
COc1ccc(C(=O)/C=C/N(C)C)cc1OC | -107* | 3 | 8
Cc1ccc(S(=O)(=O)N(C)C)cc1NC(=O)CSc1nc2ncc(Cl)cc2[nH]1 | -111* | 3 | 19
Cc1cc(C)n2nc(N)c(N=Nc3ccccc3)c2n1 | -4 | . | .
CN1c2cccc3cccc(c23)N(C)C1(C)C | 46 | . | .
Cc1cccc(NC(=S)Nc2cccc3ccccc23)c1 | 93 | . | .
CC[C@H](C)Cc1cn([C@@H](CCCCN)C(=O)NCCCCCCCCCCC(=O)N2CCNCC2)nn1 | 46 | . | .
Cc1ccc(N=Cc2cccc(O)c2O)c(C)c1 | 93 | . | .
C=CCC[C@@H](Cc1ccc(F)cc1)C(=O)OC[C@H]1CCCN1C(=O)[C@@H](CC=C)CC(=O)N[C@H](CO)Cc1ccccc1 | 40 | . | .
CC(=O)OCCCNc1cc(SCc2ccco2)c2nonc2c1[N+](=O)[O-] | 74 | . | .
CCN1CCN(C2=C(NS(=O)(=O)c3ccc(C)cc3)C(=O)c3ccccc3C2=O)CC1 | 77 | . | .
CC1=NN(c2ccc(C)c(C)c2)C(=O)C1C(c1cccc(O)c1)C1C(=O)N(c2ccc(C)c(C)c2)N=C1C (centres undefined) | 87 | . | .
Nc1ccc(N)c(C(=O)O)c1 | 67 | . | .
CCCCC(CCC(=O)Nc1cc([N+](=O)[O-])ccc1O)C(=O)O (centres undefined) | -227* | 11 | 20
Oc1ccc(C=Nc2ccc3ncccc3c2)c(O)c1 | 95 | . | .
CCCCCCCCCCCCCCCC[n+]1ccc(/C=N/O)cc1 | 80 | . | .
COc1ccc(S(=O)(=O)NCc2ccc3c(c2)cc(C)n3C)cc1 | 51 | . | .
O=C1/C(=N\S(=O)(=O)c2cccs2)C([n+]2ccc(CCCc3ccccc3)cc2)=C([O-])c2ccccc21 | 46 | . | .
C[n+]1cccc2c(Br)ccc([O-])c21 | 98 | . | .
CCCNS(=O)(=O)c1ccc(CCC(=O)N2CCCCC2)cc1 | -511* | -2 | 8
C[C@H](NC(=O)N1CCn2c1nc1ccccc12)C(=O)NC1CCCCC1 | -168* | 15 | 16
SMILES | Apaf-1 act | Rh110 act interf | Apaf-1 act conf
CN(CCO)c1nc(N)c2c(N)nc3c(c2c1C#N)CC(=O)N3C1CCCC1 | 98 | . | .
CN(C)c1cc(N/N=C\c2ccccc2)nc(N(C)C)n1 | 95 | . | .
O=C1c2ccccc2C(=O)c2[nH]c(=O)[nH]c21 | 80 | . | .
Cc1[nH]c(=O)[nH]c(=O)c1S(=O)(=O)Nc1ccc(F)cc1F | -265* | 4 | 7
CN(C(=S)Nc1ccc(SC(F)F)cc1)c1ccc(O)cc1 | 70 | . | .
Cc1[nH]n(-c2ccccc2)c(=O)c1N=Nc1nccs1 | 73 | . | .
CSc1cccc(NC(=O)c2cccc3cccnc23)c1 | -73* | 2 | 13
CCC1CCc2sc(C(=O)NCC(c3ccc(OC)cc3)N3CCCC3)cc2C1 (centres undefined) | 46 | . | .
CC1(C)OC(C)(C)/C(=C/Nc2ccc(O)cc2)C1=O | 48 | . | .
